# Test results reported in ChEMBL document CHEMBL2150962, “Antimicrobial rubrolides from a South African species of Synoicum tunicate” (J Nat Prod, 2012).
# Key:
# Escherichia coli = assay: Antimicrobial activity against Escherichia coli O157:H7 at 100 ug/ml; format: functional; details: read-out: GI
# Enterococcus faecalis = assay: Antimicrobial activity against gentamycin- and vancomycin-resistant Enterococcus faecalis ATCC 700802 at 100 ug/ml; format: functional; details: read-out: GI
# [1] = system: Staphylococcus epidermidis; assay: Antimicrobial activity against Staphylococcus epidermidis ATCC 35984TCC BAA-1721; format: functional, organism-based
# How it was run: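 Microtiter broth dilution; S. epidermidis ATCC 35984 grown in tryptic soy broth, inoculum 5 × 10⁵ cfu/mL, 16 h static incubation at 37 °C. Compound tested over 130 - 0.3 μg/mL. Technical duplicates, biological triplicate; percentage inhibition fitted by nonlinear regression to IC50.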
# Staphylococcus aureus = assay: Antimicrobial activity against methicillin-resistant Staphylococcus aureus ATCC BAA-1720; format: functional, organism-based
SMILES,inhibition of growth at 100 µg/mL (Escherichia coli) [%],inhibition of growth at 100 µg/mL (Enterococcus faecalis) [%],IC50 [1] [µM],IC50 (Staphylococcus aureus) [µM]
COc1ccc(/C=C2\OC(=O)C=C2c2ccc(O)cc2)cc1Br,22,43,98,256
O=C1C=C(c2ccc(O)c(Br)c2)/C(=C/c2ccc(O)c(Br)c2)O1,25,2,28,89
O=C1C=C(c2ccc(O)c(Br)c2)/C(=C/c2ccc(O)cc2)O1,0,16,38,82
COc1ccc(/C=C2\OC(=O)C=C2c2ccc(O)c(Br)c2)cc1,14,2,42,360
COc1ccc(/C=C2\OC(=O)C=C2c2ccc(O)cc2)cc1 [RUBROLIDE F],15,47,79,1010
O=C1C=C(c2ccc(O)cc2)/C(=C/c2ccc(O)cc2)O1 [RUBROLIDE E],16,89,21,105
